Experimental data reported in ChEMBL document CHEMBL1123657, “Anthrapyrazole anticancer agents. Synthesis and structure-activity relationships against murine leukemias” (J Med Chem, 1987).

Assays:
[1] = tested on: L1210; assay: Compound was tested in vitro against murine L1210 leukemia; IA means inactive.; type: functional, cell-based, Mus musculus
[2] = tested on: P388; assay: Optimal dose per injection in mg/kg required to inhibit growth of P388 leukemia cells in mice; type: functional, Mus musculus
How it was run: (§1)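 P388 leukemia implanted ip in mice; drug given ip on days 1 and 5 (ip/ip; D1,5), dosed in mg/kg per injection. Read-out is treated/control (T/C, %) with cures counted, reported at the optimal dose.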

[3] = tested on: P388; assay: Inhibition of P388 leukemia cells in mice, measured as percent treated to the control values with the number of 30 day survivors; type: functional, Mus musculus; how it was run: as §1
[4] = tested on: P388; assay: Activity against P388 leukemia cells in mice, by intraperitoneal dosing and net log tumor cell kill was reported; type: functional, Mus musculus
[5] = tested on: L1210; assay: Compound was tested in vitro against murine L1210 leukemia;IA means inactive; type: functional, cell-based, Mus musculus
[6] = tested on: L1210; assay: Compound was tested in vitro against murine L1210 leukemia; IA is inactive.; type: functional, cell-based, Mus musculus
[7] = tested on: B16; assay: Optimal dose per injection in mg/kg required to inhibit growth of murine B-16 melanoma in vivo; type: functional, Mus musculus
How it was run: (§2)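 Murine B-16 melanoma in vivo: tumor implanted ip, compound given ip on days 1–9 (ip/ip; D1–9), dosed as mg/kg per injection. Activity expressed as T/C (%) plus number of cures, taken at the optimal dose.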

[8] = tested on: B16; assay: Tested for activity against murine B-16 melanoma in mice and percent treated to the control values with the number of 60 day survivors; type: functional, Mus musculus; how it was run: as §2
[9] = tested on: L1210; assay: Tested in vitro against murine L1210 leukemia.; type: functional, cell-based; details: Mus musculus
[10] = tested on: P388; assay: Tested for activity against P388 leukemia cells in mice, by intraperitoneal dosing and percent treated to the control values with the number of 30 day survivors i; type: functional, Mus musculus
How it was run: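 P388 leukemia implanted intraperitoneally in mice. Compound given ip on days 1 and 5, as mg/kg per injection across a dose series. Read-out is median survival of treated mice as a percentage of untreated controls (T/C %), taken at the optimal dose, with cures noted.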

| IC50 [6] | SMILES | IC50 [1] | Dose [2] [mg/kg] | T/C [3] [%] | Activity [4] | IC50 [5] | Optimal dose [7] [mg/kg] | T/C [8] [%] | IC50 [9] [nM] | T/C [10] [%] |
| --- | --- | --- | --- | --- | --- | --- | --- | --- | --- | --- |
|  | CCN(CC)CCn1nc2c3c(c(NCCN(C)C(=O)OCc4ccccc4)ccc31)C(=O)c1c(O)ccc(O)c1-2 | Not Active |  |  |  |  |  |  |  |  |
|  | O=C(O)CCNc1ccc2c3c(nn2CCO)-c2ccccc2C(=O)c13 | Not Active | 25 | 98 | -1.6 |  |  |  |  |  |
|  | CN(CCNc1ccc2c3c(nn2CCNCCO)-c2c(O)ccc(O)c2C(=O)c13)C(=O)OCc1ccccc1 | Not Active |  |  |  |  |  |  |  |  |
|  | CCN(CC)CCn1nc2c3c(c(NCCC(=O)O)ccc31)C(=O)c1ccccc1-2 | Not Active | 12.5 | 117 | -1.3 |  |  |  |  |  |
|  | CCCCCCNc1ccc2c3c(nn2CCO)-c2ccccc2C(=O)c13 |  | 100 | 98 | -1.6 | Not Active |  |  |  |  |
| Not Active | CCN(CC)CCNc1cccc2c1C(=O)c1cccc3c1c-2nn3C.Cl |  |  |  |  |  |  |  |  |  |
|  | Cl.NCCCNc1ccc2c3c(nn2CCNCCO)-c2c(O)ccc(O)c2C(=O)c13 |  | 45 | 294 | >6.5 |  | 8 | 338 | 960 |  |
|  | Cl.NCCCCCNc1ccc2c3c(nn2CCNCCO)-c2c(O)ccc(O)c2C(=O)c13 | Not Active | 100 | 150 | 1.5 |  |  |  |  |  |
|  | Cl.O=C1c2ccccc2-c2nn(CCNCCO)c3ccc(NCCO)c1c23 |  | 25 | 139 | 0.1 |  |  |  | 750 |  |
|  | CCN(CC)CCCNc1ccc2c3c(nn2CCO)-c2ccccc2C(=O)c13.Cl | Not Active | 200 | 104 | -1.5 |  |  |  |  |  |
|  | Cl.O=C1c2c(O)ccc(O)c2-c2nn(CCO)c3ccc(NCCN4CCOCC4)c1c23 |  | 400 | 122 | -1.2 |  |  |  | 1100 |  |
|  | CCN(CC)CCn1nc2c3c(cccc31)C(=O)c1c(NCCNCCO)cccc1-2.Cl |  | 12.5 |  | -1.3 |  |  |  | 230 | 117 |
|  | CCN(CC)CCCCNc1ccc2c3c(nn2CCO)-c2ccccc2C(=O)c13.Cl | Not Active | 300 | 115 | -1.3 |  |  |  |  |  |
|  | CCN(CC)CC(O)Cn1nc2c3c(c(NCCNCCO)ccc31)C(=O)c1c(O)ccc(O)c1-2.Cl (stereo not drawn) |  | 12.5 | 223 | 5.3 |  |  |  | 840 |  |
|  | Cl.NCCCNCCCCNCCCNc1ccc2c3c(nn2CCNCCO)-c2c(O)ccc(O)c2C(=O)c13 | Not Active | 12.5 | 145 | 0.6 |  |  |  |  |  |
|  | Cl.O=C1c2c(O)ccc(O)c2-c2nn(CCO)c3ccc(NCCNCCO)c1c23 |  | 200 | 271 | 6.8 |  | 80 | 246 | 780 |  |
|  | Cl.O=C1c2c(O)ccc(O)c2-c2nn(CCNCCO)c3ccc(NCCN(CCO)CCO)c1c23 |  | 200 | 277 | >6.6 |  | 25 | 342 | 430 |  |
|  | CCN(CC)CCn1nc2c3c(c(NCCN)ccc31)C(=O)c1ccccc1-2.Cl |  | 25 |  | -1.5 |  |  |  | 46 | 104 |
|  | CN1CCN(c2ccc3c4c(nn3CCNCCO)-c3c(O)ccc(O)c3C(=O)c24)CC1.Cl |  | 12.5 | 192 | 3.8 |  |  |  | 430 |  |
|  | Cl.O=C1c2c(O)ccc(O)c2-c2nn(CCNCCO)c3ccc(NCCN4CCOCC4)c1c23 |  | 50 | 177 | 2.9 |  |  |  | 650 |  |
|  | Cl.O=C1c2c(O)ccc(O)c2-c2nn(CCCNCCO)c3ccc(NCCNCCO)c1c23 | Not Active | 100 | 275 | >7 |  |  |  |  |  |

| IC50 [6] | SMILES | IC50 [1] | Dose [2] [mg/kg] | T/C [3] [%] | Activity [4] | IC50 [5] | Optimal dose [7] [mg/kg] | T/C [8] [%] | IC50 [9] [nM] | T/C [10] [%] |
| --- | --- | --- | --- | --- | --- | --- | --- | --- | --- | --- |
|  | CCN(CC)CCNc1ccc2c3c(nn2C)-c2ccccc2C(=O)c13.Cl |  | 400 | 98 | -1.5 |  |  |  | 670 |  |
|  | CSCCn1nc2c3c(c(NCCNCCO)ccc31)C(=O)c1c(O)ccc(O)c1-2.Cl | Not Active | 6.25 | 140 | 0.3 |  |  |  |  |  |
|  | CN(C)CCNCCNc1ccc2c3c(nn2CC(O)CO)-c2c(O)ccc(O)c2C(=O)c13.Cl (stereo not drawn) |  | 400 | 281 | 6.7 |  |  |  | 2200 |  |
|  | CCN(CC)CCn1nc2c3c(c(NCCNCCO)ccc31)C(=O)c1c(O)ccc(O)c1-2.Cl |  | 12.5 | 264 | >6.8 |  | 6 |  | 130 |  |
|  | CCN(CC)CC(O)Cn1nc2c3c(c(NCCN)ccc31)C(=O)c1c(O)ccc(O)c1-2.Cl (stereo not drawn) | Not Active | 6.25 | 262 | >6.7 |  |  |  |  |  |
|  | Cl.NCCNCCNc1ccc2c3c(nn2CCO)-c2c(O)ccc(O)c2C(=O)c13 | Not Active | 200 | 174 | 1.2 |  |  |  |  |  |
|  | Cl.O=C1c2ccccc2-c2nn(CCO)c3ccc(NCCN4CCNCC4)c1c23 | Not Active | 50 | 109 | -1.3 |  |  |  |  |  |
|  | CN(C)CCn1nc2c3c(c(NCCNCCO)ccc31)C(=O)c1c(O)ccc(O)c1-2.Cl |  | 12.5 | 242 | 6.5 |  | 3 | 183 | 120 |  |
|  | Cl.NCCCCNc1ccc2c3c(nn2CCNCCO)-c2c(O)ccc(O)c2C(=O)c13 | Not Active | 100 | 173 | 3.4 |  |  |  |  |  |
|  | COCCn1nc2c3c(c(NCCN)ccc31)C(=O)c1c(O)ccc(O)c1-2.Cl | Not Active | 50 | 127 | -0.6 |  |  |  |  |  |
|  | CCN(CC)CCCCCCCNc1ccc2c3c(nn2CCO)-c2ccccc2C(=O)c13.Cl | Not Active | 100 | 98 | -1.6 |  |  |  |  |  |
|  | Cl.Cn1nc2c3c(c(NCCNCCO)ccc31)C(=O)c1ccccc1-2 |  | 100 | 136 | -0.2 |  |  |  | 710 |  |
|  | Cl.NCCCn1nc2c3c(c(NCCNCCO)ccc31)C(=O)c1c(O)ccc(O)c1-2 |  | 50 |  | >6.6 |  | 6.25 | 375 | 160 |  |
|  | Cl.NCCNc1ccc2c3c(nn2CCO)-c2c(O)ccc(O)c2C(=O)c13 |  | 100 | 196 | 6.8 |  |  |  | 480 |  |
|  | CCN(CC)CCCCNc1ccc2c3c(nn2CCN(CC)CC)-c2ccccc2C(=O)c13.Cl |  | 25 | 107 | -1.4 |  |  |  | 620 |  |
|  | Cl.O=C1c2ccccc2-c2nn(CCO)c3ccc(NCCN4CCOCC4)c1c23 | Not Active | 25 | 100 | -1.5 |  |  |  |  |  |
|  | CCN(CC)CCn1nc2c3c(c(NCCN)ccc31)C(=O)c1c(O)ccc(O)c1-2.Cl |  | 12.5 | 280 | >7.1 |  | 3.6 | 176 | 46 |  |
|  | Cl.NCCn1nc2c3c(c(NCCNCCO)ccc31)C(=O)c1c(O)ccc(O)c1-2 |  | 12.5 | 270 | > 6.7 |  | 3 | 306 | 580 |  |
|  | COc1cccc2c1C(=O)c1c(O)c3c(c(O)c1C2=O)C[C@@](O)(C(=O)CO)C[C@@H]3O[C@H]1C[C@H](N)[C@H](O)[C@H](C)O1 [DOXORUBICIN] |  | 8 | 225 | 5.6 |  | 1 | 434 | 69 |  |
|  | O=C1c2c(O)ccc(O)c2C(=O)c2c(NCCNCCO)ccc(NCCNCCO)c21 [MITOXANTRONE] |  | 3 | 267 | >6.8 |  | 0.6 | 265 | 1.6 |  |
|  | CNCCNc1ccc2c3c(nn2CCNCCO)-c2c(O)ccc(O)c2C(=O)c13 [TELOXANTRONE] |  | 12.5 |  | >6.6 |  | 1.5 | 357 | 140 |  |
